Published values collected from several papers.
Lines come from different studies, so protocols differ.

`C[C@]1(C(=O)O)CSC(c2ccc(OCCCCCC(=O)O)cc2O)=N1` has a logD of -1.9 (shake flask; aqueous buffer; pH 7.4).
The logD of `COc1ccc2cc(CCC[18F])ccc2c1` is reported as 2.46 (shake flask; aqueous buffer; pH 7.4).
With `CC(C)CN(C[C@@H](O)[C@H](Cc1ccccc1)NC(=O)O[C@H]1CO[C@H]2OCC[C@H]21)S(=O)(=O)c1ccc(N)cc1` the logD was 2.98 (shake flask; PBS; pH 3).
With `Fc1ccc(Nc2c(-c3ccccn3)nc3ccc(C4CC4)cn23)cc1` the logD was 2.9 (pH 7.4).
`CCOCc1nc2c(N)nc3ccccc3c2n1CC(C)(C)O` gave a logD of 1.14 (shake flask; PBS; pH 7.4).
For `Cc1c(C(=O)NN2CCCCC2)nc(-c2ccc(Cl)cc2Cl)n1-c1ccc(OCCC(F)(F)F)cc1`, the logD was 5.4 (shake flask; aqueous buffer; pH 7.4).
For `CCC1=C(C)c2cc3[nH]c(cc4[nH]c(cc5nc(cc1n2)C(C)=C5CC)c(C)c4CC)c(CC)c3C`, the logD was 1.42 (shake flask; aqueous buffer; pH 9).
`CN1CCN(c2ccc3[nH]c(-c4ccc5[nH]c(-c6ccc(O)cc6)nc5c4)nc3c2)CC1` gave a logD of 2.2 (shake flask; PBS; pH 7.4).
For `O=C(O)CN(CCCc1ccccc1)CC(=O)N[C@H](CO)Cc1c[nH]cn1`, the logD was -1.3 (shake flask; PBS; 2 h; pH 7.4).
`CN1CCN(c2ccc3nc(-c4ccc5nc(-c6ccc(OCCCC(=O)Nc7ccc(CC(CN(CCN(CC(=O)O)CC(=O)O)CC(=O)O)N(CC(=O)O)CC(=O)O)cc7)cc6)[nH]c5c4)[nH]c3c2)CC1` (stereo not shown) has a logD of -0.5 (shake flask; PBS; pH 7.4).
For `COC(=O)[C@H](Cc1c[nH]cn1)NC(=O)CN(CC(=O)O)Cc1ccccc1`, the logD was -2.05 (shake flask; PBS; 2 h; pH 7.4).
`Cc1c(C(=O)N[C@@H]2CCCC[C@@H]2N(C)C)nc(-c2ccc(Cl)cc2Cl)n1-c1ccc(OS(=O)(=O)CCC(F)(F)F)cc1` (relative stereo) has a logD of 3.8 (shake flask; aqueous buffer; pH 7.4).
`CC(C)Cc1ccc(C(C)C(=O)O)cc1` (stereo not shown) has a logD of 0.94 (shake flask; aqueous buffer; pH 7.5).
`Cc1c(C(=O)N[C@H]2CCC[C@H](O)C2)nc(-c2ccc(Cl)cc2Cl)n1-c1ccc(OS(=O)(=O)CCC(F)(F)F)cc1` (relative stereo) has a logD of 4.6 (shake flask; aqueous buffer; pH 7.4).
The logD of `CCCc1cc2c(N3CCn4c(nnc4C(F)(F)F)C3)nc(OCC[18F])nc2s1` is reported as 2.06 (shake flask; aqueous buffer; pH 7.4).
The logD of `CCCS(=O)(=O)Oc1ccc(-n2c(-c3ccc(Cl)cc3Cl)nc(C(=O)NN3CCCCC3)c2C)cc1` is reported as 4.6 (shake flask; aqueous buffer; pH 7.4).
For `COC(=O)CN(CCCc1ccccc1)CC(=O)N[C@@H](Cc1c[nH]cn1)c1nc(C)no1`, the logD was 1.52 (shake flask; PBS; 2 h; pH 7.4).
With `Cc1c(C(=O)NN2CCCC(O)C2)nc(-c2ccc(Cl)cc2Cl)n1-c1ccc(OS(=O)(=O)CCC(F)(F)F)cc1` (stereo not shown) the logD was 3.8 (shake flask; aqueous buffer; pH 7.4).
With `CNC(=O)[C@H](Cc1c[nH]cn1)NC(=O)CN(CC(=O)O)Cc1ccccc1` the logD was -2.29 (shake flask; PBS; 2 h; pH 7.4).
